Test results published in ChEMBL document CHEMBL1124309, “Toward the synthesis of isozyme-specific enzyme inhibitors. Potent inhibitors of rat methionine adenosyltransferases. Effect of one-atom elongation of the ribose-P alpha bridge in two covalent adducts of L-methionine and beta,gamma-imido-ATP” (J Med Chem, 1988).

What was measured:
[1] = molecular target: T1, S-adenosylmethionine synthetase (MAT 1 and MAT 2) (Rattus norvegicus, UniProt P13444+P18298); experiment: Inhibition constant of ATP varied compound was measured on M-2 variate methionine adenosyltransferase in rat kidney
In short: (§1)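 Rat M-2 enzyme; MgATP varied at six to eight levels, (0.5-4.0)×KM, with L-[methyl-14C]methionine fixed at 60 μM; two inhibitor levels plus no-inhibitor control. 10 min, 37 °C, pH 8.2 Tris/KCl/MgCl2/DTT buffer, duplicates. Acid-stopped; product on phosphocellulose discs counted by scintillation; no-ATP blanks. Ki from slope/intercept replots of double-reciprocal plots.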

[2] = molecular target: T1, S-adenosylmethionine synthetase (MAT 1 and MAT 2); experiment: Inhibition constant of ATP varied compound was measured on MT variant methionine adenosyltransferase in rat ascitic hepatoma cells; assay type: cell-based
In short: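 M-T variant; MgATP varied at six to eight levels, (0.5-4.0)×KM, with L-[methyl-14C]methionine fixed at 120 μM; two inhibitor levels plus uninhibited control. Duplicate 10-min incubations at 37 °C in pH 8.2 Tris/KCl/MgCl2/DTT. Stopped with HClO4-methionine; labelled product bound to phosphocellulose discs, scintillation counted; no-ATP blanks. Ki by replotting double-reciprocal slopes/intercepts.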

[3] = molecular target: T1, S-adenosylmethionine synthetase (MAT 1 and MAT 2); experiment: Inhibition constant of Met varied compound was measured on M-2 variant methionine adenosyltransferase in rat kidney
In short: (§2)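 L-[methyl-14C]methionine varied at six to eight levels, (0.5-4.0)×KM, with MgATP fixed at 2 mM for both M-2 and M-T; two inhibitor levels plus control. Incubations run in duplicate for 10 min at 37 °C, pH 8.2 Tris buffer with KCl, MgCl2 and DTT. Product on phosphocellulose discs counted by scintillation; no-ATP blanks. Ki from replots of double-reciprocal slopes/intercepts.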

[4] = molecular target: T1, S-adenosylmethionine synthetase (MAT 1 and MAT 2); experiment: Inhibition constant of Met varied compound was measured on MT variant methionine adenosyltransferase in rat ascitic hepatoma cells; assay type: cell-based; in short: as §2
[5] = molecular target: T1, S-adenosylmethionine synthetase (MAT 1 and MAT 2); experiment: Inhibition constant of Met varied compound was measured on M-2 variant Methionine adenosyltransferase in rat kidney; in short: as §2
[6] = molecular target: T1, S-adenosylmethionine synthetase (MAT 1 and MAT 2); experiment: Inhibition constant of ATP varied compound was measured on M-2 variate Methionine adenosyltransferase in rat kidney; in short: as §1

Ki [1] | Ki [2] | Ki [3] | Ki [4] | Ki [5] | Ki [6] | SMILES
440 nM | 810 nM | 2100 nM | 1500 nM | – | – | Nc1ncnc2c1ncn2[C@@H]1O[C@H](C(CCOP(=O)(O)OP(=O)(O)NP(=O)(O)O)SCCC(N)C(=O)O)[C@@H](O)[C@H]1O (stereo partly specified)
390 nM | 630 nM | 2200 nM | 2700 nM | – | – | Nc1ncnc2c1ncn2[C@@H]1O[C@H](CC(CSCC[C@H](N)C(=O)O)OP(=O)(O)OP(=O)(O)NP(=O)(O)O)[C@@H](O)[C@H]1O (stereo partly specified)
360 nM | 270 nM | 3000 nM | 2300 nM | – | – | Nc1ncnc2c1ncn2[C@@H]1O[C@H]([C@@H](CNP(=O)(O)OP(=O)(O)OP(=O)(O)O)SCCC(N)C(=O)O)[C@@H](O)[C@H]1O (stereo partly specified)
– | 210 nM | – | 670 nM | 650 nM | 130 nM | Nc1ncnc2c1ncn2[C@@H]1O[C@H]([C@H](CSCCC(N)C(=O)O)OP(=O)(O)OP(=O)(O)NP(=O)(O)O)[C@@H](O)[C@H]1O (stereo partly specified)
